Compound activity: PubChem BioAssay, Broad Institute
The list is not random: actives were taken first. Their share in the collection is about 4%.
SIRT5 block: blocks human SIRT5 desuccinylation of peptide; Purified SirT5, succinyl-peptide AMC, trypsin-coupled fluorescence; AID 652115; inhibition, % at 15 µM; actives 1.1% (n = 330,000); Q9NXA8; in the data active means inhibition above about 15%
E-sel inducer: induces E-selectin expression in human endothelial cells; P16581; HUVEC E-selectin immunofluorescence imaging; normalized: neutral wells 0, TNF-alpha wells 100; activation, % at 7.58 µM; actives 0.37% (n = 260,000); AID 686992;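 active means mean E-selectin-positive cell signal at least 10% of the positive control, reached in at least 60% of replicates, without over 20% cell loss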
Target sequence (P16581 whole entry, looked up): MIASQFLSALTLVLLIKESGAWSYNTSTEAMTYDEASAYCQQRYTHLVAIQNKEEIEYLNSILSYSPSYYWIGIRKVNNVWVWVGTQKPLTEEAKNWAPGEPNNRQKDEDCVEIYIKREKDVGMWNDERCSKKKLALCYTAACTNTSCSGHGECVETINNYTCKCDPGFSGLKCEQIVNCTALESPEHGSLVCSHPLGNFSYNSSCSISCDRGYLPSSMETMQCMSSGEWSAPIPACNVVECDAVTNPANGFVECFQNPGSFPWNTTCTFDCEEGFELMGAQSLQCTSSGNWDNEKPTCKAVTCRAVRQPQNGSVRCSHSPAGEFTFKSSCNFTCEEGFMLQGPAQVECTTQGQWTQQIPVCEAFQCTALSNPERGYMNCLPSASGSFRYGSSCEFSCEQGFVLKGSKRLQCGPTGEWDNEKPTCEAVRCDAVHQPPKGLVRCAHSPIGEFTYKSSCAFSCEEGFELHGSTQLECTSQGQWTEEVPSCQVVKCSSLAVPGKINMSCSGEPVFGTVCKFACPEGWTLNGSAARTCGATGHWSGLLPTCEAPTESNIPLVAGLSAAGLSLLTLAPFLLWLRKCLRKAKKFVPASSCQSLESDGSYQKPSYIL
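Assay system: HUVEC primary endothelial cells. Input: 3,000 HUVEC seeded per well. Doses: one compound dose added by pin transfer. Read-out basis: % PE-positive cells. Benchmarks: TNF-alpha high, DMSO low. Detection: immunofluorescence imaging. Buffer or medium: EGM-2, gelatin.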
FN deposit inh: fibronectin deposition inhibition | inhibition, % at 12.6 µM | AH1F fibroblasts, Alexa488-fibronectin deposition fluorescence, overnight | actives 0.086% (n = 350,000);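 active means mean inhibition across replicates of 30% or more, regardless of how many single replicates reach that level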
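Test system: AH1F fibroblast monolayer depositing Alexa488-labelled fibronectin into matrix. Input: 10000 cells per well. Technique: fluorescence, ex 485 nm, em 525 nm. Buffer or medium: DMEM plus 2% serum, read in PBS. Timing: 1 h cell adhesion before compound, then overnight fibronectin incubation. Compound: single dose, pinned. Read-out basis: inhibition from reduced deposited-fibronectin fluorescence.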
Statin myotox sup: suppressors of simvastatin-induced myotoxicity in C2C12 myotubes | ATP luminescence, 48 h; scaled: DMSO 0, geranylgeraniol control 100 | rescue of ATP level, % at 7.49 µM | actives 0.78% (n = 330,000) | AID 602340;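 active means mean ATP rescue above about 67%, or every replicate alone reaching that limit, limit read from the data, passing the limit was not always enough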;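 further: myotubes were challenged with 10 µM simvastatin during compound exposure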
FGF22 binding: FGF22 (human) thermal shift binding; Q9HCT0; recombinant FGF22 thermal shift, SYPRO orange fluorescence; percent of sucrose octasulfate shift, DMSO zero; activity (Tm shift, normalised), % at 9.99 µM; actives 1.5% (n = 340,000); AID 651658;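 active means mean Tm shift, scaled 0 neutral to 100 positive control, at about 1.3% or above, every replicate too, limit read from the data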
Target sequence (Q9HCT0 whole entry, looked up): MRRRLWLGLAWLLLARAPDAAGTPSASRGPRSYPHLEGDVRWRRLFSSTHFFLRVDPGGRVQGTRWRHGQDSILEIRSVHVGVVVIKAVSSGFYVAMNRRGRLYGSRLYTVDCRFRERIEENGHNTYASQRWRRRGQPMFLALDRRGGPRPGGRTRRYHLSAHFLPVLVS
rRNA inh HTS: inhibits bacterial ribosomal RNA function over humanized ribosomes | E. coli WT GFP vs humanized-ribosome RFP mutants, fluorescence, 24 h; hits give low values; DMSO median 0, no signal -100 | GFP signal change (wild-type ribosome), % (no concentration beside the values) | actives 1.6% (n = 350,000) | AID 720706;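 active means significant combined selectivity score with lowered wild-type GFP, culture density cut under 30%, mutant RFP and density less affected; inactive means any of these conditions unmet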
Each line names hits and unclear results; the compound was inactive in the other large screens.

CCOc1ccc(-c2c[n+]3c(n2-c2ccccc2)CCCCC3)cc1	rRNA inh HTS -38.6 (no result: Statin myotox sup)
C[C@@H]1CN([C@H](C)CO)C(=O)CCCn2nncc2CO[C@H]1CN(C)C(=O)Nc1ccccc1F	none
Cc1ccc(C)c(N(CC(=O)NC2CCCC2)C(=O)c2oc(C(C)(C)C)cc2C)c1	rRNA inh HTS -16 (no result: E-sel inducer, FN deposit inh)
COc1cccc(-c2nc(N3CCN(C)CC3)c3ccccc3n2)c1O	Statin myotox sup inconclusive, rRNA inh HTS -23 (no result: E-sel inducer)
COc1ccc(CNC(=O)Cn2ccc(N)nc2=O)cc1	E-sel inducer 39 (no result: SIRT5 block)
COc1cc(OC)cc(C(=O)NCCCNC(=O)c2ccccn2)c1	none
CO[C@@H]1CN(C)C(=O)c2cc(NS(=O)(=O)c3ccc(F)cc3)ccc2OC[C@@H](C)NC[C@@H]1C	none
CCCN(C)C[C@@H]1Oc2cc(C#CCC3CCCC3)ccc2S(=O)(=O)N([C@@H](C)CO)C[C@@H]1C	none (no result: SIRT5 block, FGF22 binding)
CC(=O)c1ccc(NC(=O)CC23CC4CC(C2)CC(n2nnc(C)n2)(C4)C3)cc1	none (no result: E-sel inducer)
CCCNC(=O)Nc1ccc2c(c1)C(=O)N(C)C[C@H](OC)[C@H](C)CN(Cc1cccnc1)[C@H](C)CO2	none
Cc1noc(C)c1NC(=O)Nc1ccc2c(c1)C(=O)N([C@H](C)CO)C[C@@H](C)[C@@H](CN(C)C(=O)Nc1ccccc1)OCCCC[C@@H](C)O2	none
CCCNC(=O)C[C@H]1C[C@H]2c3cc(NC(=O)c4cccnc4)ccc3O[C@H]2[C@H](CO)O1	none (no result: SIRT5 block)
C[C@H]1CN([C@@H](C)CO)C(=O)c2cc(NC(=O)CCN3CCOCC3)ccc2O[C@H]1CN(C)S(C)(=O)=O	E-sel inducer inconclusive (no result: FN deposit inh)
CCOC(=O)c1sc(=S)n(C)c1NC(=O)c1cccc(Br)c1	rRNA inh HTS -49 (no result: Statin myotox sup)
O=C1c2ccccc2C(=O)N1CN(C(=O)COc1ccccc1)c1ccc(F)cc1	Statin myotox sup 114
COc1cccc(CNC(=O)c2cc3c(c(-c4cccc(-c5ccc(C#N)cc5)c4)n2)[C@H](CCO)N([S@@](=O)C(C)(C)C)C3)c1	E-sel inducer 60.0
C[C@@H]1CCCCO[C@@H](CN(C)C(=O)Nc2ccc(C(F)(F)F)cc2)[C@@H](C)CN([C@H](C)CO)C(=O)c2cc(NC(=O)Nc3ccc4c(c3)OCO4)ccc2O1	none (no result: Statin myotox sup)
C[C@@H]1CCCCO[C@H](CN(C)C(=O)Nc2ccc(C(F)(F)F)cc2)[C@H](C)CN([C@@H](C)CO)C(=O)c2cc(NC(=O)Nc3ccc4c(c3)OCO4)ccc2O1	SIRT5 block 15.2
Cc1nc2ccccn2c1-c1csc(NCc2ccco2)n1	Statin myotox sup 94 (no result: SIRT5 block, E-sel inducer, FN deposit inh, FGF22 binding, rRNA inh HTS)
Cc1cc(S(=O)(=O)Nc2ccc(C(=O)NCC3(N4CCCCC4)CCCCC3)cc2)ccc1F	SIRT5 block 21.5
COc1ccc(C(=O)NCc2c(C)oc(C)c2C(=O)O)cc1	none
Cc1cccc(C)c1NC(=O)c1ccc(-n2cncn2)nc1	none (no result: SIRT5 block, E-sel inducer, FN deposit inh, FGF22 binding, rRNA inh HTS)
C[C@@H]1CCCCO[C@H](CN(C)CC2CCCCC2)[C@H](C)CN([C@H](C)CO)C(=O)c2cc(NC(=O)Nc3ccc4c(c3)OCO4)ccc2O1	none (no result: FN deposit inh)
CN1CCN(c2ccc([N+](=O)[O-])c(-n3nc(-c4ccccc4)c4ccccc4c3=O)c2)CC1	Statin myotox sup 80.0 (no result: SIRT5 block, E-sel inducer, FGF22 binding, rRNA inh HTS)
CCN(CC)S(=O)(=O)c1cc(NC(=O)Cn2ncc(Cl)c(Cl)c2=O)ccc1C	rRNA inh HTS -26.4 (no result: Statin myotox sup)
COc1ccccc1C(=O)COC(=O)CCCN=C1NS(=O)(=O)c2ccccc21	none (no result: Statin myotox sup)
Cc1noc(C)c1NC(=O)Nc1cccc2c1O[C@H](CN(C)C(=O)Nc1ccc(C(F)(F)F)cc1)[C@H](C)CN([C@@H](C)CO)C2=O	none (no result: SIRT5 block, FGF22 binding)
O=C(NC1CCC1)[C@@H]1[C@@H](CO)[C@@H]2Cn3c(ccc(-c4ccccc4F)c3=O)[C@@H]2N1Cc1cocn1	none (no result: FN deposit inh)
O=C(C[C@@H]1CC[C@H]2[C@@H](COC[C@H](O)CN2Cc2ccc(Oc3ccccc3)cc2)O1)N1CCc2ccccc2C1	none (no result: SIRT5 block, E-sel inducer, FN deposit inh, rRNA inh HTS)
COc1cccc(Cn2cnc(-c3ccccc3OC)c2C2CC2)c1	FGF22 binding 43 (no result: SIRT5 block, Statin myotox sup)
COc1ccc(S(=O)(=O)N(C)C[C@@H]2Oc3ccc(NC(=O)CCCN(C)C)cc3C(=O)N([C@@H](C)CO)C[C@@H]2C)cc1	E-sel inducer 57 (no result: FN deposit inh)
C[C@@H]1CN([C@@H](C)CO)C(=O)c2cc(NC(=O)c3ccncc3)ccc2O[C@@H](C)CCCCO[C@H]1CN(C)C(=O)Nc1cccc2ccccc12	none (no result: FN deposit inh)
COc1ccc(CN(C)C[C@H]2Oc3ccc(NC(=O)CCCN(C)C)cc3C(=O)N([C@H](C)CO)C[C@H]2C)cc1	E-sel inducer 35 (no result: FN deposit inh, Statin myotox sup)
CC(C)Oc1ccc(C(=O)NCCCNC(=O)c2ccccn2)cc1	SIRT5 block 17
OC[C@@H]1[C@@H](c2ccccc2)C2(CN(Cc3nccs3)C2)N1Cc1ccncc1	SIRT5 block 16 (no result: FN deposit inh, Statin myotox sup)
CO[C@@H]1CN(C)C(=O)c2cc(NC(=O)NC(C)C)ccc2OC[C@H](C)N(C(=O)CC2CC2)C[C@H]1C	none
C[C@H]1CNC(=O)[C@H](Cc2ccc(C(F)(F)F)cc2)CCn2nncc2COC1	none (no result: SIRT5 block, E-sel inducer, Statin myotox sup, FGF22 binding)
C[C@@H]1CN([C@@H](C)CO)C(=O)Cc2cc(NS(=O)(=O)c3ccc(Cl)cc3)ccc2O[C@@H]1CN(C)Cc1ccc(Oc2ccccc2)cc1	none
Nc1nc(NCc2ccco2)nc(N2CCN(Cc3ccccc3)CC2)c1[N+](=O)[O-]	rRNA inh HTS -24 (no result: Statin myotox sup)
C[C@@H]1CCCCO[C@H](CN(C)C(=O)Nc2ccc(F)cc2)[C@@H](C)CN([C@H](C)CO)C(=O)c2cc(NC(=O)Nc3ccc(F)cc3)ccc2O1	SIRT5 block 27.1 (no result: E-sel inducer, Statin myotox sup)
CN1c2ccc(C#Cc3cccnc3)cc2[C@H]2[C@H](CCN2C(=O)C2CCCC2)[C@@H]1CO	none (no result: Statin myotox sup, FGF22 binding)
O=C(CN1CCCCCC1)Nc1ccccc1Oc1ccccc1	rRNA inh HTS -41
C[C@H]1CN([C@@H](C)CO)C(=O)c2cccc(NC(=O)Nc3ccc(F)cc3)c2O[C@@H]1CN(C)S(=O)(=O)c1cn(C)cn1	none (no result: SIRT5 block, FGF22 binding)
C[C@H]1CN([C@@H](C)CO)C(=O)c2cc(C#Cc3ccccc3F)cnc2O[C@@H]1CN(C)C(=O)C1CCC1	none (no result: FN deposit inh)
CCC(=O)/C=C1/Sc2ccccc2N1CC	Statin myotox sup 112 (no result: SIRT5 block, E-sel inducer, FN deposit inh, FGF22 binding, rRNA inh HTS)
CC(Sc1ccsc1[N+](=O)[O-])C(=O)N1CCN(c2ccccn2)CC1 (centres undefined)	FGF22 binding 44 (no result: E-sel inducer, Statin myotox sup)
COc1cc(NC(=O)c2ccc(C(C)(C)C)cc2)c(OC)cc1NC(=O)CN1CCCCC1	none (no result: E-sel inducer)
CCCN(C)C[C@@H]1Oc2ncc(-c3ccccc3)cc2C(=O)N([C@H](C)CO)C[C@@H]1C	E-sel inducer 90 (no result: FN deposit inh)
COCC(=O)N1CC2(C1)CN(Cc1ccccc1F)[C@H](CO)c1[nH]c3cc(OC)ccc3c12	none (no result: Statin myotox sup)
Cc1noc(C)c1S(=O)(=O)Nc1ccc2c(c1)C(=O)N([C@@H](C)CO)C[C@H](C)[C@@H](CN(C)S(=O)(=O)c1cn(C)cn1)O2	none
COC(=O)[C@@]12C[C@@H](CC(=O)NCc3ccccc3)C(=O)N(Cc3ccccc3)C1=CCC(C)(C)C2	SIRT5 block 35.6 (no result: Statin myotox sup, rRNA inh HTS)
CN1CCN(C(=O)C[C@@H]2CC[C@H]3[C@@H](COC[C@H](O)CN3CC3CC3)O2)CC1	none
Cc1cc(/C=C2/NC(=O)NC2=O)c(C)n1-c1ccncc1	rRNA inh HTS -28
Cc1cc(O)c(Sc2ncn[nH]2)cc1NS(=O)(=O)c1ccc(Cl)cc1	none (no result: E-sel inducer)
COc1cccc(Cn2cnc(-c3ccccc3OC)c2-c2cc(C)cc(C)c2)c1	none (no result: Statin myotox sup)
